Measured values from ChEMBL document CHEMBL3739259, “Defining Key Structural Determinants for the Pro-osteogenic Activity of Flavonoids” (J Nat Prod, 2015).
The source made the active and inactive calls. No cut-off for these calls is given here.

Assays:
MSC [1] = assay: Induction of osteogenic differentiation in human MSC assessed as increase in ALP activity at 1 uM using p-NPP as substrate after 9 days by colorimetric method relative to control; format: functional
Method in brief: (§1)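 ALP read on day 9 in passage-3 bone-marrow hMSCs cultured at high density in Os.D medium. Compound (1, 5 or 10 μM, 0.1% v/v DMSO final) was re-applied on days 0, 3 and 6. Colorimetric p-nitrophenyl phosphate method, normalised to time and cell number (pNP/min/20,000 cells). Expressed as % of untreated control; three independent triplicate experiments; one-way ANOVA versus vehicle.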

MSC [2] = assay: (§2) Induction of osteogenic differentiation in human MSC assessed as increase in ALP activity at 5 uM using p-NPP as substrate after 9 days by colorimetric method relative to control; format: functional; method in brief: as §1
MSC [3] = assay: (§3) Induction of osteogenic differentiation in human MSC assessed as increase in ALP activity at 10 uM using p-NPP as substrate after 9 days by colorimetric method relative to control; format: functional; method in brief: as §1
[4] = Cytotoxicity against human MSC assessed as cell viability at 1 uM measured on day 1 by alamar blue assay (reference value: 97 to 101%); details: MSC cells, read-out: Activity
[5] = Cytotoxicity against human MSC assessed as cell viability at 5 uM measured on day 1 by alamar blue assay (reference value: 97 to 101%); details: MSC cells, read-out: Activity
[6] = Cytotoxicity against human MSC assessed as cell viability at 10 uM measured on day 1 by alamar blue assay (reference value: 97 to 101%); details: MSC cells, read-out: Activity
[7] = Cytotoxicity against human MSC assessed as cell viability at 1 uM treated for 3 days measured on day 4 by alamar blue assay (reference value: 97 to 100%); details: MSC cells, read-out: Activity
[8] = Cytotoxicity against human MSC assessed as cell viability at 5 uM treated for 3 days measured on day 4 by alamar blue assay (reference value: 97 to 100%); details: MSC cells, read-out: Activity
[9] = Cytotoxicity against human MSC assessed as cell viability at 10 uM treated for 3 days measured on day 4 by alamar blue assay (reference value: 97 to 100%); details: MSC cells, read-out: Activity
[10] = Cytotoxicity against human MSC assessed as cell viability at 1 uM treated for 6 days measured on day 7 by alamar blue assay (reference value: 96 to 101%); details: MSC cells, read-out: Activity
[11] = Cytotoxicity against human MSC assessed as cell viability at 5 uM treated for 6 days measured on day 7 by alamar blue assay (reference value: 96 to 101%); details: MSC cells, read-out: Activity
[12] = Cytotoxicity against human MSC assessed as cell viability at 10 uM treated for 6 days measured on day 7 by alamar blue assay (reference value: 96 to 101%); details: MSC cells, read-out: Activity
[13] = Cytotoxicity against human MSC assessed as decrease in cell number at 1 to 10 uM after 9 days by methylene blue staining based microscopy relative to control; details: 216 h
Method in brief: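 Passage-3 bone-marrow hMSCs, high density in Os.D medium, dosed with 1, 5 or 10 μM compound (0.1% v/v DMSO final) on days 0, 3 and 6 with medium changes. Cell number measured on day 9 by methylene blue proliferation assay. Expressed as % of untreated control; three independent triplicate experiments, mean ± SEM, one-way ANOVA versus vehicle.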

[14] = as §2; format: functional; method in brief: as §1
[15] = as §3; format: functional; method in brief: as §1
MSC [16] = assay: Induction of osteogenic differentiation in human MSC assessed as increase in ALP activity using p-NPP as substrate after 9 days by colorimetric method; format: functional; method in brief: as §1

O=C1c2c(O)cc(O)cc2O[C@H](c2ccc(O)c(O)c2)[C@H]1O [(+)-TAXIFOLIN]
Activity (MSC [1]): inactive | Activity (MSC [2]): inactive | Activity (MSC [3]): inactive | viability at 1 day, 1 µM [4]: 103% | viability at 1 day, 5 µM [5]: 101% | viability at 1 day, 10 µM [6]: 102% | viability at 72 h, 1 µM [7]: 92% | viability at 72 h, 5 µM [8]: 92% | viability at 72 h, 10 µM [9]: 92% | viability at 144 h, 1 µM [10]: 98% | viability at 144 h, 5 µM [11]: 98% | viability at 144 h, 10 µM [12]: 101%

Oc1cc(O)c2c(c1)O[C@H](c1ccc(O)c(O)c1)[C@H](O)C2 [(-)-EPICATECHIN]
Activity (MSC [1]): inactive | Activity (MSC [2]): inactive | Activity (MSC [3]): inactive | fold change (FC) [13]: 0.43 | viability at 1 day, 1 µM [4]: 92% | viability at 1 day, 5 µM [5]: 90% | viability at 1 day, 10 µM [6]: 84% | viability at 72 h, 1 µM [7]: 98% | viability at 72 h, 5 µM [8]: 95% | viability at 72 h, 10 µM [9]: 94% | viability at 144 h, 1 µM [10]: 96% | viability at 144 h, 5 µM [11]: 98% | viability at 144 h, 10 µM [12]: 98%

O=c1cc(-c2ccccc2)oc2ccccc12 [FLAVONE]
Activity (MSC [1]): inactive | Activity (MSC [2]): inactive | Activity (MSC [3]): inactive | Activity [13]: Toxic | viability at 1 day, 1 µM [4]: 102% | viability at 1 day, 5 µM [5]: 103% | viability at 1 day, 10 µM [6]: 106% | viability at 72 h, 1 µM [7]: 93% | viability at 72 h, 5 µM [8]: 93% | viability at 72 h, 10 µM [9]: 92% | viability at 144 h, 1 µM [10]: 100% | viability at 144 h, 5 µM [11]: 102% | viability at 144 h, 10 µM [12]: 98%

O=C(CCc1ccc(O)cc1)c1c(O)cc(O)cc1O [PHLORETIN]
Activity (MSC [1]): inactive | Activity (MSC [2]): inactive | Activity (MSC [3]): inactive | viability at 1 day, 1 µM [4]: 106% | viability at 1 day, 5 µM [5]: 105% | viability at 1 day, 10 µM [6]: 106% | viability at 72 h, 1 µM [7]: 93% | viability at 72 h, 5 µM [8]: 93% | viability at 72 h, 10 µM [9]: 95% | viability at 144 h, 1 µM [10]: 97% | viability at 144 h, 5 µM [11]: 98% | viability at 144 h, 10 µM [12]: 100%

O=c1c(O)c(-c2ccccc2)oc2cc(O)cc(O)c12 [GALANGIN]
Activity (MSC [1]): inactive | fold change (FC) [14]: 1.52 | fold change (FC) [15]: 1.32 | Activity (MSC [16]): Dose-dependent effect | viability at 1 day, 1 µM [4]: 105% | viability at 1 day, 5 µM [5]: 105% | viability at 1 day, 10 µM [6]: 104% | viability at 72 h, 1 µM [7]: 94% | viability at 72 h, 5 µM [8]: 91% | viability at 72 h, 10 µM [9]: 91% | viability at 144 h, 1 µM [10]: 99% | viability at 144 h, 5 µM [11]: 97% | viability at 144 h, 10 µM [12]: 97%

COc1cc(-c2oc3cc(O)cc(O)c3c(=O)c2O)ccc1O [ISORHAMNETIN]
Activity (MSC [1]): inactive | fold change (FC) [14]: 1.52 | fold change (FC) [15]: 1.32 | Activity [13]: Toxic | viability at 1 day, 1 µM [4]: 105% | viability at 1 day, 5 µM [5]: 107% | viability at 1 day, 10 µM [6]: 108% | viability at 72 h, 1 µM [7]: 93% | viability at 72 h, 5 µM [8]: 92% | viability at 72 h, 10 µM [9]: 91% | viability at 144 h, 1 µM [10]: 98% | viability at 144 h, 5 µM [11]: 100% | viability at 144 h, 10 µM [12]: 97%

COc1ccc(-c2cc(=O)c3c(O)cc(O)cc3o2)cc1O
Activity (MSC [1]): inactive | Activity (MSC [2]): inactive | Activity (MSC [3]): inactive

O=c1c(O)c(-c2ccc(O)c(O)c2)oc2cc(O)ccc12 [FISETIN]
Activity (MSC [1]): inactive | fold change (FC) [14]: 1.52 | fold change (FC) [15]: 1.32 | Activity [13]: Toxic | viability at 1 day, 1 µM [4]: 98% | viability at 1 day, 5 µM [5]: 98% | viability at 1 day, 10 µM [6]: 86% | viability at 72 h, 1 µM [7]: 96% | viability at 72 h, 5 µM [8]: 97% | viability at 72 h, 10 µM [9]: 95% | viability at 144 h, 1 µM [10]: 98% | viability at 144 h, 5 µM [11]: 97% | viability at 144 h, 10 µM [12]: 96%

O=c1cc(-c2ccc(O)cc2)oc2cc(O)cc(O)c12 [APIGENIN]
Activity (MSC [1]): inactive | Activity (MSC [2]): inactive | Activity (MSC [3]): inactive | Activity [13]: Toxic | viability at 1 day, 1 µM [4]: 98% | viability at 1 day, 5 µM [5]: 102% | viability at 1 day, 10 µM [6]: 98% | viability at 72 h, 1 µM [7]: 101% | viability at 72 h, 5 µM [8]: 99% | viability at 72 h, 10 µM [9]: 98% | viability at 144 h, 1 µM [10]: 96% | viability at 144 h, 5 µM [11]: 97% | viability at 144 h, 10 µM [12]: 94%

O=C1C[C@@H](c2ccc(O)cc2)Oc2cc(O)cc(O)c21 [NARINGENIN]
Activity (MSC [1]): inactive | Activity (MSC [2]): inactive | fold change (FC) [15]: 1.53 | viability at 1 day, 1 µM [4]: 104% | viability at 1 day, 5 µM [5]: 105% | viability at 1 day, 10 µM [6]: 105% | viability at 72 h, 1 µM [7]: 101% | viability at 72 h, 5 µM [8]: 104% | viability at 72 h, 10 µM [9]: 106% | viability at 144 h, 1 µM [10]: 100% | viability at 144 h, 5 µM [11]: 102% | viability at 144 h, 10 µM [12]: 103%

Oc1cc(O)c2c(c1)O[C@H](c1ccc(O)c(O)c1)[C@@H](O)C2 [CIANIDANOL]
Activity (MSC [1]): inactive | Activity (MSC [2]): inactive | Activity (MSC [3]): inactive | viability at 1 day, 1 µM [4]: 105% | viability at 1 day, 5 µM [5]: 104% | viability at 1 day, 10 µM [6]: 104% | viability at 72 h, 1 µM [7]: 94% | viability at 72 h, 5 µM [8]: 92% | viability at 72 h, 10 µM [9]: 93% | viability at 144 h, 1 µM [10]: 97% | viability at 144 h, 5 µM [11]: 98% | viability at 144 h, 10 µM [12]: 98%

O=c1c(O)c(-c2ccc(O)c(O)c2)oc2cc(O)cc(O)c12 [QUERCETIN]
Activity (MSC [1]): inactive | fold change (FC) [14]: 1.52 | fold change (FC) [15]: 1.32 | Activity [13]: Toxic | viability at 1 day, 1 µM [4]: 101% | viability at 1 day, 5 µM [5]: 100% | viability at 1 day, 10 µM [6]: 89% | viability at 72 h, 1 µM [7]: 98% | viability at 72 h, 5 µM [8]: 100% | viability at 72 h, 10 µM [9]: 101% | viability at 144 h, 1 µM [10]: 103% | viability at 144 h, 5 µM [11]: 104% | viability at 144 h, 10 µM [12]: 101%

Oc1ccc(/C=C/c2cc(O)cc(O)c2)cc1 [RESVERATROL]
Activity (MSC [1]): inactive | Activity (MSC [2]): inactive | Activity (MSC [3]): inactive | Activity [13]: Toxic | viability at 1 day, 1 µM [4]: 99% | viability at 1 day, 5 µM [5]: 101% | viability at 1 day, 10 µM [6]: 98% | viability at 72 h, 1 µM [7]: 100% | viability at 72 h, 5 µM [8]: 100% | viability at 72 h, 10 µM [9]: 100% | viability at 144 h, 1 µM [10]: 96% | viability at 144 h, 5 µM [11]: 97% | viability at 144 h, 10 µM [12]: 97%

COc1cc([C@@H]2CC(=O)c3c(O)cc(O)cc3O2)ccc1O
Activity (MSC [1]): inactive | Activity (MSC [2]): inactive | Activity (MSC [3]): inactive
